Experimental findings from ChEMBL document CHEMBL3286200, “Design and green synthesis of 2-(diarylalkyl)aminobenzothiazole derivatives and their dual activities as angiotensin converting enzyme inhibitors and calcium channel blockers” (Eur J Med Chem, 2014) are described below.

What is called inhibition is how much of the control response was suppressed. As usually defined, the IC50 is the concentration that gives 50% inhibition.

Structures are written as SMILES. Activity calls are given as the source filed them. The calls are words filed in the database; no cut-off is given here.

Test [1] is filed under the species Rattus norvegicus. Description: (§1) Inhibition of voltage-dependent calcium channel in Sprague-Dawley rat thoracic aorta assessed as inhibition of CaCl2-induced contraction by isometric force transducer. Type of test: tissue-based. In outline:
(§2)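 Rat aortic rings held at 37 °C in 25 mL oxygenated KHB in an organ bath, under 1 g resting tension, equilibrated about 30 min. Isometric tension recorded by force transducer. Initial contraction with phenylephrine 1 mM, buffer changed every 15 min. After preincubation with test agent, a cumulative calcium concentration-response curve (10^-3 to 10^-1 M) was recorded.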

For test [2], the target named is T1, Angiotensin-converting enzyme (Oryctolagus cuniculus) (UniProt P12822).
T1 sequence (whole entry): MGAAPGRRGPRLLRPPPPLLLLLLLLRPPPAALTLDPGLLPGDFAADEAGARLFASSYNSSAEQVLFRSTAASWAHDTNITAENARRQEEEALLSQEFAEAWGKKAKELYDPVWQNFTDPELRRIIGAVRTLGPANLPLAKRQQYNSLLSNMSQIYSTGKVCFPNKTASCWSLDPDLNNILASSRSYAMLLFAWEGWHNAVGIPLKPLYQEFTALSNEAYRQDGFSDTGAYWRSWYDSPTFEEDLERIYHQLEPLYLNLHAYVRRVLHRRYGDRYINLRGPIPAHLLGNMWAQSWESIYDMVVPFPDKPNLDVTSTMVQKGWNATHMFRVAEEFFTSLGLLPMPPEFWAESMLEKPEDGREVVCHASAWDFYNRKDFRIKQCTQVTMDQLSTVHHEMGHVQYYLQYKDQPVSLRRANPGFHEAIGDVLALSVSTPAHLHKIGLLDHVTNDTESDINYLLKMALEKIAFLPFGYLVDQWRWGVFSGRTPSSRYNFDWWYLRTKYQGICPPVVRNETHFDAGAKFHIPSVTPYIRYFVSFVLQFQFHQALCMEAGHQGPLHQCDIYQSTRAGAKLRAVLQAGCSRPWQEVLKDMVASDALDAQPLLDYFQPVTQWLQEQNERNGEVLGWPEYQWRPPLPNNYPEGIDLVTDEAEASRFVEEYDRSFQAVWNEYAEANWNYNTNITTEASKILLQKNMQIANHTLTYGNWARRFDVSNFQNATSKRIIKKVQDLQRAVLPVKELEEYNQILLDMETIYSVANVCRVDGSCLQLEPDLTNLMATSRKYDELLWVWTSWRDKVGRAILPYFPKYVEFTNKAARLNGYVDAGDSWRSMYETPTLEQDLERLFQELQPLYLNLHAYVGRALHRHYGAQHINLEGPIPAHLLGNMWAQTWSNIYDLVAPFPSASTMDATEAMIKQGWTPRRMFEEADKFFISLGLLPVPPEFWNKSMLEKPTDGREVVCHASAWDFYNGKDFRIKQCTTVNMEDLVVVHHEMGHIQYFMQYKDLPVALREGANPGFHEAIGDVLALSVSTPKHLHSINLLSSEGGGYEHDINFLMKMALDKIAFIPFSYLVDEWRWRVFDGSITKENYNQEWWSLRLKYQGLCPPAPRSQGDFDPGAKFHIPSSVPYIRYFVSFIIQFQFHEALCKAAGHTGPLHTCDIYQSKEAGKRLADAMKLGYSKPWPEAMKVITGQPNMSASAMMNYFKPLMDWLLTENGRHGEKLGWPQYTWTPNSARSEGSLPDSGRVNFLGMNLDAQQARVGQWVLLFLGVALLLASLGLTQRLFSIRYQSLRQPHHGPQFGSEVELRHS
Description: Inhibition of rabbit lung ACE assessed as inhibition of hippuryl-histidyl-leucine substrate hydrolysis at 1 uM pretreated for 10 mins followed by addition of 5 mM HHL substrate for 30 mins measured as hippuric acid release. In outline:
(§3)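 Reaction started with […] of 5 mM HHL; released hippuric acid read as yellow colour at 410 nm. Inhibition% = 100 − (T/C)×100; IC50 from percentage-inhibition versus concentration curves.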

For test [3], the target named is T2, Angiotensin-converting enzyme (Oryctolagus cuniculus, UniProt P12822).
T2 sequence (P12822 whole entry): T1 sequence (whole entry)
Description: Inhibition of rabbit lung ACE assessed as inhibition of hippuryl-histidyl-leucine substrate hydrolysis pretreated for 10 mins followed by addition of 5 mM HHL substrate for 30 mins measured as hippuric acid release. The essentials:
as §3

Test [4] in a line: as §1. Type of test: tissue-based. The essentials: as §2
Test [5] is filed under the species Rattus norvegicus. Kind of test: Inhibition of voltage-dependent calcium channel in Sprague-Dawley rat thoracic aorta assessed as inhibition of CaCl2-induced contraction at […] by isometric force transducer. Type of test: tissue-based. The essentials:
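Isolated rat aortic rings hung on steel hooks in a water-jacketed organ bath of oxygenated KHB at 37 °C. Resting tension 1 g, equilibration about 30 min. Rings precontracted with […], with buffer changed every 15 min. Tissue preincubated with test agent, then cumulative calcium concentration–response curve (10^-3 to 10^-1 M) recorded as isometric tension.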

In the case of `Oc1ccc2ccccc2c1C(Nc1nc2ccccc2s1)c1cccc(F)c1` (stereo not given), the inhibition entry in test [1] was “Dose-dependent effect”.
The same measure, in the same setting: for `Oc1ccc2ccccc2c1C(Nc1nc2c(Cl)cccc2s1)c1ccccc1` (stereo not given) the value was “Dose-dependent effect”; for `Oc1ccc2ccccc2c1C(Nc1nc2c(Cl)cccc2s1)c1cccc(Oc2ccccc2)c1` (stereo not given), “Dose-dependent effect”; for `Cc1ccc(C(Nc2nc3c(Cl)cccc3s2)c2c(O)ccc3ccccc23)cc1` (stereo not given), “Dose-dependent effect”.
On to `CN(C)c1ccc(C(Nc2nc3c(Cl)cccc3s2)c2c(O)ccc3ccccc23)cc1` (stereo not given), for which the inhibition result in test [1] was “Dose-dependent effect”.
Same read-out and setting: for `CC(c1ccccc1)C(Nc1nc2ccccc2s1)c1c(O)ccc2ccccc12` (stereo not given) the value was “Dose-dependent effect”; for `Oc1ccc2ccccc2c1C(Nc1nc2ccccc2s1)c1cccc(Cl)c1` (stereo not given), “Dose-dependent effect”.
The same measure, in the same setting: the entry for `Oc1ccc2ccccc2c1C(Nc1nc2ccccc2s1)c1cccc(Br)c1` (stereo not given) is “Dose-dependent effect”; for `Oc1ccc2ccccc2c1C(Nc1nc2c(Cl)cccc2s1)c1ccc(Cl)cc1Cl` (stereo not given) it is “Dose-dependent effect”.
`COc1ccc(C(Nc2nc3ccccc3s2)c2c(O)ccc3ccccc23)cc1` (stereo not given): the inhibition was 61.8% in test [2] and “Dose-dependent effect” in test [1]. The half-inhibitory concentration (IC50) came out at 0.837 µM in test [3] and 3 µM in test [4].
`Oc1ccc2ccccc2c1C(Nc1nc2c(Cl)cccc2s1)c1cccc(Cl)c1` (stereo not given): the inhibition entry in test [1] was “Dose-dependent effect”.
On the same count and under the same terms, for `Oc1ccc2ccccc2c1C(Nc1nc2c(Cl)cccc2s1)c1ccc(Br)cc1` (stereo not given) the value was “Dose-dependent effect”.
Same read-out and setting: for `N#Cc1ccc(C(Nc2nc3ccccc3s2)c2c(O)ccc3ccccc23)cc1` (stereo not given) the value was “Dose-dependent effect”.
Same read-out and setting: the entry for `Oc1ccc2ccccc2c1C(Nc1nc2ccccc2s1)c1ccc(Cl)cc1` (stereo not given) is “Dose-dependent effect”.
With `COc1ccc(C(Nc2nc3c(Cl)cccc3s2)c2c(O)ccc3ccccc23)cc1` (stereo not given), the results for the inhibition in test [2] and in test [1] were 80.1% and “Dose-dependent effect”, respectively. The results for the IC50 in test [3] and in test [4] were 0.607 µM and 50 µM, respectively.
As to `Oc1ccc2ccccc2c1C(Nc1nc2ccccc2s1)c1cccc(Cl)c1Cl` (stereo not given), in test [1], the inhibition entry was “Dose-dependent effect”.
`Oc1ccc2ccccc2c1C(Nc1nc2ccccc2s1)c1ccc(F)c(F)c1` (stereo not given): the inhibition result in test [1] is “Dose-dependent effect”.
`Oc1ccc2ccccc2c1C(Nc1nc2ccccc2s1)c1cc(F)ccc1Br` (stereo not given): the inhibition result in test [1] is “Dose-dependent effect”.
On the same count and under the same terms, the entry for `Oc1ccc2ccccc2c1C(Nc1nc2ccccc2s1)c1ccc(Cl)c(Cl)c1` (stereo not given) is “Dose-dependent effect”.
On the same count and under the same terms, for `Cc1cccc2sc(NC(c3ccc(Cl)c(Cl)c3)c3c(O)ccc4ccccc34)nc12` (stereo not given) the value was “Dose-dependent effect”; for `Oc1ccc2ccccc2c1C(Nc1nc2ccc(Cl)cc2s1)c1ccc(Cl)c(Cl)c1` (stereo not given), “Dose-dependent effect”.
Still for that read-out and setting: the entry for `Oc1ccc2ccccc2c1C(Nc1nc2ccccc2s1)c1ccc(F)cc1` (stereo not given) is “Dose-dependent effect”; for `Oc1ccc2ccccc2c1C(Nc1nc2ccc(Cl)cc2s1)c1ccc(Br)cc1` (stereo not given) it is “Dose-dependent effect”.
In the case of `O=C(/C=C/c1ccc(O)c(O)c1)c1ccc(O)cc1O` [BUTEIN], the IC50 in test [3] turned out to be 730 µM.
`Oc1ccc2ccccc2c1C(Nc1nc2ccc(Cl)cc2s1)c1ccccc1` (stereo not given): in test [1], the inhibition entry was “Dose-dependent effect”.
On the same count and under the same terms, for `Oc1ccc2ccccc2c1C(Nc1nc2ccccc2s1)c1cccc(Oc2ccccc2)c1` (stereo not given) the value was “Dose-dependent effect”.
`COC(=O)C1=C(C)NC(C)=C(C(=O)OC)C1c1ccccc1[N+](=O)[O-]`: in test [5], the inhibition result was “Active”.
Turning to `Oc1ccc2ccccc2c1C(Nc1nc2c(Cl)cccc2s1)c1ccc2ccccc2c1` (stereo not given), the inhibition entry in test [1] is “Dose-dependent effect”.
On the same count and under the same terms, the entry for `Oc1ccc2ccccc2c1C(Nc1nc2ccccc2s1)c1ccccc1Cl` (stereo not given) is “Dose-dependent effect”.
Still for that read-out and setting: the entry for `Cc1ccc(C(Nc2nc3ccc(Cl)cc3s2)c2c(O)ccc3ccccc23)cc1` (stereo not given) is “Dose-dependent effect”; for `COc1cc(C(Nc2nc3c(Cl)cccc3s2)c2c(O)ccc3ccccc23)cc(OC)c1OC` (stereo not given) it is “Dose-dependent effect”; for `Oc1ccc2ccccc2c1C(Nc1nc2ccccc2s1)c1ccccc1` (stereo not given) it is “Dose-dependent effect”.
Same read-out and setting: the entry for `Oc1ccc2ccccc2c1C(Nc1nc2c(Cl)cccc2s1)c1ccc(F)cc1` (stereo not given) is “Dose-dependent effect”.
Turning to `Oc1ccc2ccccc2c1C(Nc1nc2ccccc2s1)c1ccc(C(F)(F)F)cc1` (stereo not given), the inhibition result in test [1] was “Dose-dependent effect”.
The same measure, in the same setting: the entry for `CC(C)c1ccc(C(Nc2nc3ccccc3s2)c2c(O)ccc3ccccc23)cc1` (stereo not given) is “Dose-dependent effect”; for `COc1cc(C(Nc2nc3ccccc3s2)c2c(O)ccc3ccccc23)cc(OC)c1OC` (stereo not given) it is “Dose-dependent effect”; for `Oc1ccc2ccccc2c1C(Nc1nc2c(Cl)cccc2s1)c1ccc(Cl)c(Cl)c1` (stereo not given) it is “Dose-dependent effect”.
Turning to `COc1ccc(C(Nc2nc3ccccc3s2)c2c(O)ccc3ccccc23)c(OC)c1` (stereo not given), in test [1], the inhibition result is “Dose-dependent effect”.
On the same count and under the same terms, the entry for `CN(C)c1ccc(C(Nc2nc3ccccc3s2)c2c(O)ccc3ccccc23)cc1` (stereo not given) is “Dose-dependent effect”.
For the molecule `Cc1ccc(C(Nc2nc3ccccc3s2)c2c(O)ccc3ccccc23)cc1` (stereo not given), in test [1], the inhibition entry is “Dose-dependent effect”.
Still for that read-out and setting: for `Oc1ccc2ccccc2c1C(Nc1nc2ccccc2s1)c1ccc(Br)cc1` (stereo not given) the value was “Dose-dependent effect”.
Same read-out and setting: for `Oc1ccc2ccccc2c1C(Nc1nc2ccccc2s1)c1ccc(Cl)cc1Cl` (stereo not given) the value was “Dose-dependent effect”; for `Oc1ccc2ccccc2c1C(Nc1nc2ccccc2s1)c1ccc2ccccc2c1` (stereo not given), “Dose-dependent effect”.
Same read-out and setting: for `COc1ccc(C(Nc2nc3ccccc3s2)c2c(O)ccc3ccccc23)cc1OC` (stereo not given) the value was “Dose-dependent effect”.
